Source: ChEMBL document CHEMBL1147759, “Substituted indanylacetic acids as PPAR-alpha-gamma activators” (Bioorg Med Chem Lett, 2006)

Tests used:
[1] = target: T1, Peroxisome proliferator-activated receptor gamma (Homo sapiens, UniProt P37231); assay: Activity against PPAR gamma in human by FRET assay
T1 sequence (P37231 whole entry): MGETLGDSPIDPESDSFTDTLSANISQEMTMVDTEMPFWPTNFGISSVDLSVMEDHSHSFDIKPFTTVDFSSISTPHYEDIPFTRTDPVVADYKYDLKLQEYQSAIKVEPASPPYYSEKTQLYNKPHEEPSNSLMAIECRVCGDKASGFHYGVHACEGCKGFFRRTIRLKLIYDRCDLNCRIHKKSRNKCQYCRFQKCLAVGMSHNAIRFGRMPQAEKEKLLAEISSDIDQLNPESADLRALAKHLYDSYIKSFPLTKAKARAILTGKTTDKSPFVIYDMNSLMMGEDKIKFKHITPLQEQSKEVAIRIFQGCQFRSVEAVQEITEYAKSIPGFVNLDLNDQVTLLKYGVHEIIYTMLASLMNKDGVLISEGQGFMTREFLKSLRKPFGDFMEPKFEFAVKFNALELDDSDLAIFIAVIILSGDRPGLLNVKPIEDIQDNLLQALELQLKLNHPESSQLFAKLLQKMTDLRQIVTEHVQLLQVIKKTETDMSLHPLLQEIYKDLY

[2] = target: T2, Peroxisome proliferator-activated receptor alpha (Homo sapiens, UniProt Q07869); assay: Activity against PPAR alpha in human by FRET assay
T2 sequence (Q07869 whole entry): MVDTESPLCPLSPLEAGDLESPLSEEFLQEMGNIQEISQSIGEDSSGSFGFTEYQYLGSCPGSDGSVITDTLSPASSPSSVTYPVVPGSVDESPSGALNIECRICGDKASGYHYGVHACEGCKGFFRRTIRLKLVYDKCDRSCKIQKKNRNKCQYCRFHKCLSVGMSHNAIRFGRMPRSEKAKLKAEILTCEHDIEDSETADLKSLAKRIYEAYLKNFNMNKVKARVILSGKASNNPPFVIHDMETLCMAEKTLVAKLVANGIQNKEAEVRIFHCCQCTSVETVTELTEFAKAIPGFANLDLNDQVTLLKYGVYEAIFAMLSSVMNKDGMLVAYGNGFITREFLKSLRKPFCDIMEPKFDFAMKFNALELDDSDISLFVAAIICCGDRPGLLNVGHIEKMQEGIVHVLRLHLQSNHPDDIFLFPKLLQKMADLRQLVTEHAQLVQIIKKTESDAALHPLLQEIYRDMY
In short: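 Human PPAR-α ligand-binding domain (GST-tagged), incubated with compound, europium-labelled anti-GST antibody, biotinylated CREB-binding protein co-activator and streptavidin-APC. Time-resolved FRET read with excitation at 340 nm and emission at 615 and 640 nm. EC50 taken as the mean of at least three experiments.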

[3] = system: Mus musculus; assay: Decrease in serum triglyceride level in male hApoA1 mice administered at 10 mg/kg; assay type: functional; set-up: scale not given: the % may be the effect or the level left
In short: (§1)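 Male hApoA1 transgenic mice, n = 16 per group, had ad lib water and chow. They were dosed by oral gavage once daily for eight days in 0.5% methylcellulose vehicle, with vehicle controls. Serum lipid changes are compared with vehicle.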

[4] = AUC in male db/db mice administered at 3 mg/kg, po; assay type: ADME, organism-based; set-up: dose 3 mg/kg, route oral; details: mouse, plasma
[5] = AUC in male hApoA1 transgenic mice administered at 3 mg/kg, po; assay type: ADME, organism-based; set-up: dose 3 mg/kg, route oral; details: mouse, plasma
[6] = Cmax in male db/db mice administered at 3 mg/kg, po; assay type: ADME, organism-based; set-up: dose 3 mg/kg, route oral; details: mouse, in vivo
[7] = system: Mus musculus; assay: Increase in serum HDL in male hApoA1 mice administered at 30 mg/kg, po; assay type: functional; in short: as §1
[8] = system: Mus musculus; assay: Increase in serum HDL in male hApoA1 mice administered at 10 mg/kg, po; assay type: functional; in short: as §1
[9] = Cmax in male hApoA1 transgenic mice administered at 3 mg/kg, po; assay type: ADME, organism-based; set-up: dose 3 mg/kg, route oral; details: mouse, in vivo
[10] = system: Mus musculus; assay: Decrease in blood glucose level in male db/db mice administered at 10 mg/kg, po; assay type: functional; set-up: scale not given: the % may be the effect or the level left
In short: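 Given by oral gavage once daily for 14 days in 0.5% methylcellulose vehicle, with vehicle-dosed controls. After the last dose the mice were euthanized and blood was collected for glucose measurement. The decrease is expressed relative to vehicle.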

[11] = system: Mus musculus; assay: Decrease in serum triglyceride level in male hApoA1 mice administered at 30 mg/kg; assay type: functional; set-up: scale not given: the % may be the effect or the level left; in short: as §1

| EC50 [1] [nM] | EC50 [2] [nM] | Compound | also measured |
| --- | --- | --- | --- |
| 177 | 5790 | Cc1oc(-c2ccccc2)nc1CCOc1ccc2c(c1)CCC2C(CC(F)(F)F)C(=O)O (stereo not drawn) |  |
| 30 | 78 | CC[C@H](C(=O)O)[C@@H]1CCc2cc(OCCc3nc(-c4ccc(C)cc4)oc3C)ccc21 | Activity [3]: 45%; AUC [4]: 11600 ng·h/mL; AUC [5]: 8060 ng·h/mL; Cmax [6]: 2980 ng/mL; Activity [7]: 30%; Activity [8]: 15%; Cmax [9]: 2550 ng/mL; Activity [10]: 45%; Activity [11]: 60% |
| 52 | 3890 | CCCC(C(=O)O)C1CCc2cc(OCCc3nc(-c4ccccc4)oc3C)ccc21 (stereo not drawn) |  |
| 45 | 670 | COC(C(=O)O)C1CCc2cc(OCCc3nc(-c4ccccc4)oc3C)ccc21 (stereo not drawn) |  |
| 42 | 141 | CCC(C(=O)O)C1CCc2cc(OCCc3nc(-c4ccccc4)oc3C)ccc21 (stereo not drawn) |  |
| 12 | 500 | CCOC(C(=O)O)C1CCc2cc(OCCc3nc(-c4ccccc4)oc3C)ccc21 (stereo not drawn) |  |
| 154 | 37 | CCC(C(=O)O)C1CCc2cc(OCCc3nc(-c4ccc(F)cc4)oc3C)ccc21 (stereo in doubt) |  |
| 131 | 29 | CCC(C(=O)O)C1CCc2cc(OCCc3nc(-c4ccc(Cl)c(Cl)c4)oc3C)ccc21 (stereo in doubt) |  |
| 59 | 137 | CCC(C(=O)O)C1CCc2cc(OCCc3nc(-c4ccc(F)cc4)oc3C)ccc21 (stereo in doubt; 54) |  |
| 94 | 91 | CCC(C(=O)O)C1CCc2cc(OCCc3nc(-c4ccc(Cl)c(Cl)c4)oc3C)ccc21 (stereo in doubt; 66) |  |

Further lines, the molecule ahead of its results:

| Compound | EC50 [1] [nM] | EC50 [2] [nM] | also measured |
| --- | --- | --- | --- |
| CCC(C(=O)O)C1CCc2cc(OCCc3c(C)noc3C)ccc21 (stereo not drawn) | > 10000 | > 10000 |  |
| Cc1oc(-c2ccccc2)nc1CCOc1ccc2c(c1)CCC2C(C(=O)O)C(=O)O (stereo not drawn) | 1860 | > 10000 |  |
| Cc1oc(-c2ccccc2)nc1CCOc1ccc2c(c1)CCC2C(C)(C)C(=O)O (stereo not drawn) | 5640 | 6000 |  |
| CCC(C(=O)O)C1CCc2cc(OCCn3nc(-c4ccccc4)cc3C)ccc21 (stereo not drawn) | 196 | 232 |  |
| CCC(C(=O)O)C1CCc2cc(OCCn3ncc4ccccc4c3=O)ccc21 (stereo not drawn) | > 10000 | > 10000 |  |
| CCC(C(=O)O)C1CCc2cc(OCCc3noc(-c4ccccc4)n3)ccc21 (stereo not drawn) | > 10000 | 1040 |  |
| CCC(C(=O)O)C1CCc2cc(OCCc3c(-c4ccccc4)noc3C)ccc21 (stereo not drawn) | > 10000 | > 10000 |  |
| Cc1oc(-c2ccccc2)nc1CCOc1ccc2c(c1)CCC2C(C(=O)O)c1ccccc1 (stereo not drawn) | 9560 | 7260 |  |
| CCOC(=O)C(C(=O)O)C1CCc2cc(OCCc3nc(-c4ccccc4)oc3C)ccc21 (stereo not drawn) | 68 | 308 |  |
| Cc1oc(-c2ccccc2)nc1CCOc1ccc2c(c1)CCC2C(C(=O)O)C1CC1 (stereo not drawn) | 160 | 795 |  |
| CCC(C(=O)O)C1CCc2cc(OCCc3nc(-c4ccccc4)sc3C)ccc21 (stereo not drawn) | 85 | 979 |  |
| Cc1oc(-c2ccccc2)nc1CCOc1ccc2c(c1)CCC2C(CCCc1ccccc1)C(=O)O (stereo not drawn) | 3180 | > 10000 |  |
